According to ChEMBL document CHEMBL1143773, “Synthesis and studies on antidepressant and anticonvulsant activities of some 3-(2-furyl)-pyrazoline derivatives” (Eur J Med Chem, 2007):
Activity calls are given as the source filed them. No cut-off for these calls is given here.

Assays:
Mus musculus [1] = test: Anticonvulsant activity in Albino mouse by MES test at 100 mg/kg, ip after 30 mins; assay type: functional, organism-based; set-up: dose 100 mg/kg
How it was run: (§1)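 Phase I protocol of the NINCDS antiepileptic drug development programme in albino mice, covering MES, subcutaneous pentylenetetrazole (metrazol) and rotarod neurotoxicity. Doses were 30, 100 and 300 mg/kg, read at 1/2 h and 4 h. One animal per dose and time point, scored as 0/1 (no activity) or 1/1 (noticeable activity).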

Mus musculus [2] = test: Neurotoxicity in Albino mouse at 100 mg/kg, ip after 30 mins by RotaRod test; assay type: toxicity, organism-based; set-up: dose 100 mg/kg, route intraperitoneal; details: in vivo, 0.5 h; how it was run: as §1
Mus musculus [3] = test: Anticonvulsant activity in Albino mouse by MES test at 30mg/kg, ip after 30 mins; assay type: functional, organism-based; how it was run: as §1
Mus musculus [4] = test: Anticonvulsant activity against metrazole-induced seizures in Albino mouse at 100 mg/kg, ip after 4 hrs by scMet assay; assay type: functional, organism-based; set-up: dose 100 mg/kg; how it was run: as §1
Mus musculus [5] = test: Anticonvulsant activity in Albino mouse at 300 mg/kg, ip after 4 hrs by MES test; assay type: functional, organism-based; set-up: dose 300 mg/kg; how it was run: as §1
Mus musculus [6] = test: Anticonvulsant activity in Albino mouse at 100 mg/kg, ip after 4 hrs by MES test; assay type: functional, organism-based; set-up: dose 100 mg/kg; how it was run: as §1
Mus musculus [7] = test: Anticonvulsant activity against metrazole-induced seizures in Albino mouse at 30 mg/kg, ip after 30 mins by scMet assay; assay type: functional, organism-based; set-up: dose 30 mg/kg; how it was run: as §1
Mus musculus [8] = test: Anticonvulsant activity against metrazole-induced seizures in Albino mouse at 30 mg/kg, ip after 4 hrs by scMet; assay type: functional, organism-based; set-up: dose 30 mg/kg; how it was run: as §1
Mus musculus [9] = test: Anticonvulsant activity against metrazole-induced seizures in Albino mouse at 300 mg/kg, ip after 30 mins by scMet assay; assay type: functional, organism-based; set-up: dose 300 mg/kg; how it was run: as §1
Mus musculus [10] = test: Antidepressant activity in Albino mouse assessed as duration of immobility at 10 mg/kg, ip by forced-swimming test relative to control; assay type: functional; details: route intraperitoneal
How it was run: (§2)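 Porsolt forced-swim test in albino mice. Drug given ip at 0.5 ml/20 g body weight, 1 h before testing. Controls received 1% aqueous Tween 80. Each mouse was placed singly in a water-filled Plexiglas cylinder for 6 min. Immobility (floating upright with only slight movements to stay afloat) was timed over the last 4 min.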

Mus musculus [11] = test: Anticonvulsant activity against metrazole-induced seizures in Albino mouse at 100 mg/kg, ip after 30 mins by scMet assay; assay type: functional, organism-based; set-up: dose 100 mg/kg; how it was run: as §1
Mus musculus [12] = test: Neurotoxicity in Albino mouse at 100 mg/kg, ip after 4 hrs by RotaRod test; assay type: toxicity, organism-based; set-up: dose 100 mg/kg, route intraperitoneal; details: in vivo; how it was run: as §1
Mus musculus [13] = test: Neurotoxicity in Albino mouse at 30 mg/kg, ip after 4 hrs by RotaRod test; assay type: toxicity, organism-based; set-up: dose 30 mg/kg, route intraperitoneal; details: in vivo; how it was run: as §1
Mus musculus [14] = test: Anticonvulsant activity against metrazole-induced seizures in Albino mouse at 300 mg/kg, ip after 4 hrs by scMet assay; assay type: functional, organism-based; set-up: dose 300 mg/kg; how it was run: as §1
Mus musculus [15] = test: Neurotoxicity in Albino mouse at 300 mg/kg, ip after 30 mins by RotaRod test; assay type: toxicity, organism-based; set-up: dose 300 mg/kg, route intraperitoneal; details: in vivo, 0.5 h; how it was run: as §1
Mus musculus [16] = test: Anticonvulsant activity in Albino mouse at 30 mg/kg, ip after 4 hrs by MES test; assay type: functional, organism-based; set-up: dose 30 mg/kg; how it was run: as §1
Mus musculus [17] = test: Antidepressant activity in Albino mouse assessed as duration of immobility at 10 mg/kg, ip by forced-swimming test; assay type: functional; details: route intraperitoneal; how it was run: as §2
Mus musculus [18] = test: Anticonvulsant activity in Albino mouse by MES test at 300 mg/kg, ip after 30 mins; assay type: functional, organism-based; set-up: dose 300 mg/kg; how it was run: as §1
Mus musculus [19] = test: Neurotoxicity in Albino mouse at 300 mg/kg, ip after 4 hrs by RotaRod test; assay type: toxicity, organism-based; set-up: dose 300 mg/kg, route intraperitoneal; details: in vivo; how it was run: as §1
Mus musculus [20] = test: Neurotoxicity in Albino mouse at 30 mg/kg, ip after 30 mins by RotaRod test; assay type: toxicity, organism-based; set-up: dose 30 mg/kg, route intraperitoneal; details: in vivo, 0.5 h; how it was run: as §1

Compound | Activity (Mus musculus [1]) | Activity (Mus musculus [2]) | Activity (Mus musculus [3]) | Activity (Mus musculus [4]) | Activity (Mus musculus [5]) | Activity (Mus musculus [6]) | Activity (Mus musculus [7]) | Activity (Mus musculus [8]) | Activity (Mus musculus [9]) | Activity (Mus musculus [10]) [%] | Activity (Mus musculus [11]) | Activity (Mus musculus [12]) | Activity (Mus musculus [13]) | Activity (Mus musculus [14]) | Activity (Mus musculus [15]) | Activity (Mus musculus [16]) | Activity (Mus musculus [17]) [s] | Activity (Mus musculus [18]) | Activity (Mus musculus [19]) | Activity (Mus musculus [20])
CCNC(=S)N1N=C(c2ccco2)CC1c1ccccc1 (configuration not stated) | inactive | Not Active | inactive | inactive | inactive | inactive | inactive | inactive | Active | -33.8 | inactive | Not Active | Not Active | inactive | Not Active | inactive | 139 | inactive | Not Active | Not Active
NC(=S)N1N=C(c2ccco2)CC1c1ccccc1 (configuration not stated) | inactive | Not Active | inactive | inactive | inactive | inactive | inactive | inactive | inactive | 3.81 | inactive | Not Active | Not Active | inactive | Not Active | inactive | 202 | inactive | Not Active | Not Active
c1ccc(N2N=C(c3ccco3)CC2c2ccco2)cc1 (configuration not stated) | Active | Not Active | inactive | inactive | inactive | inactive | inactive | inactive | inactive | -19.52 | inactive | Not Active | Not Active | inactive | Not Active | inactive | 169 | Active | Not Active | Not Active
NC(=S)N1N=C(c2ccco2)CC1c1ccco1 (configuration not stated) | inactive | Not Active | inactive | inactive | Active | inactive | Active | inactive | Active | -13.33 | Active | Not Active | Not Active | inactive | Not Active | inactive | 182 | inactive | Not Active | Not Active
S=C(Nc1ccccc1)N1N=C(c2ccco2)CC1c1ccco1 (configuration not stated) | inactive | Not Active | inactive | inactive | inactive | inactive | inactive | inactive | Active | -13.81 | Active | Not Active | Not Active | inactive | Not Active | inactive | 181 | inactive | Not Active | Not Active
S=C(Nc1ccccc1)N1N=C(c2ccco2)CC1c1ccccc1 (configuration not stated) | inactive | Not Active | inactive | inactive | Active | inactive | inactive | inactive | inactive | -12.38 | inactive | Not Active | Not Active | inactive | Not Active | inactive | 184 | inactive | Not Active | Not Active
C=CCNC(=S)N1N=C(c2ccco2)CC1c1ccccc1 (configuration not stated) | Active | Not Active | inactive | inactive | inactive | inactive | inactive | inactive | inactive | -9.52 | inactive | Not Active | Not Active | inactive | Not Active | inactive | 190 | Active | Not Active | Not Active
c1ccc(C2CC(c3ccco3)=NN2c2ccccc2)cc1 (configuration not stated) | inactive | Not Active | inactive | inactive | inactive | inactive | inactive | inactive | inactive | 1.42 | inactive | Not Active | Not Active | Active | Not Active | inactive | 213 | inactive | Not Active | Not Active
N[C@H]1C[C@@H]1c1ccccc1.O=S(=O)(O)O | – | – | – | – | – | – | – | – | – | -72.85 | – | – | – | – | – | – | 57 | – | – | –
CNC(=S)N1N=C(c2ccco2)CC1c1ccco1 (configuration not stated) | inactive | Not Active | inactive | Active | Active | Active | inactive | inactive | inactive | -11.42 | inactive | Not Active | Not Active | Active | Not Active | Active | 186 | inactive | Not Active | Not Active
C=CCNC(=S)N1N=C(c2ccco2)CC1c1ccco1 (configuration not stated) | inactive | Not Active | inactive | Active | Active | Active | inactive | inactive | inactive | -31.42 | inactive | Not Active | Not Active | Active | Not Active | inactive | 144 | inactive | Not Active | Not Active
CCNC(=S)N1N=C(c2ccco2)CC1c1ccco1 (configuration not stated) | inactive | Not Active | inactive | inactive | inactive | inactive | Active | inactive | Active | 0.48 | Active | Not Active | Not Active | Active | Not Active | inactive | 211 | inactive | Not Active | Not Active
